# Screening results deposited in PubChem by several laboratories.
# Compounds with a hit are over-represented: about 6.7% of the library has one in this group of screens.
# CHOP inhibitor: blocks CHOP induction under ER stress | CHO-K1 CHOP-promoter luciferase, tunicamycin-induced, 15-18 h | inhibition, % at 10 µM | 220,000 compounds, 3.8% hits;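 active = compounds that reduced the stress-induced luciferase reporter signal by more than about 70% of percent inhibition, limit read from the data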;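 note: 0% = tunicamycin plus vehicle and 100% = wells without tunicamycin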
# T cruzi inh: blocks replication of Trypanosoma cruzi. inhibition, % (test concentration not listed). 300,000 compounds, 1.4% hits. T. cruzi beta-gal in NIH3T3, luminescence, 90 h;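 active = mean inhibition across valid replicates above about 55%, limit read from the data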;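 note: signal also drops with host cell toxicity which is not excluded here; 0% = plate median of DMSO wells and 100% = zero luminescence signal; higher percent means less beta-gal luminescence so fewer parasites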
#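 Assay system: NIH/3T3 fibroblasts plus reporter T. cruzi. Amount: NIH/3T3 cells, 5,000 per well. Buffer or medium: DMEM, 2% fetal bovine serum. Doses: compound pinned at 50 nL/well, DMSO. Schedule: ≥90 h infection period, 3 h prior cell attachment. Signal: luminescent β-galactosidase signal after 60 min lysis. Read-out: parasite load inhibition, %.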
# PREPL inhibitor: inhibitors of human prolyl oligopeptidase-like enzyme PREPL | inhibition, % at 5.96 µM | recombinant PREPL, fluorescence polarization activity-based probe | AID 2751 | Q4J6C6 | 320,000 compounds, 0.68% hits; in the data active = inhibition above about 43%;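 note: 0% = enzyme with DMSO and 100% = wells lacking enzyme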
# Target sequence (Q4J6C6 whole entry, looked up): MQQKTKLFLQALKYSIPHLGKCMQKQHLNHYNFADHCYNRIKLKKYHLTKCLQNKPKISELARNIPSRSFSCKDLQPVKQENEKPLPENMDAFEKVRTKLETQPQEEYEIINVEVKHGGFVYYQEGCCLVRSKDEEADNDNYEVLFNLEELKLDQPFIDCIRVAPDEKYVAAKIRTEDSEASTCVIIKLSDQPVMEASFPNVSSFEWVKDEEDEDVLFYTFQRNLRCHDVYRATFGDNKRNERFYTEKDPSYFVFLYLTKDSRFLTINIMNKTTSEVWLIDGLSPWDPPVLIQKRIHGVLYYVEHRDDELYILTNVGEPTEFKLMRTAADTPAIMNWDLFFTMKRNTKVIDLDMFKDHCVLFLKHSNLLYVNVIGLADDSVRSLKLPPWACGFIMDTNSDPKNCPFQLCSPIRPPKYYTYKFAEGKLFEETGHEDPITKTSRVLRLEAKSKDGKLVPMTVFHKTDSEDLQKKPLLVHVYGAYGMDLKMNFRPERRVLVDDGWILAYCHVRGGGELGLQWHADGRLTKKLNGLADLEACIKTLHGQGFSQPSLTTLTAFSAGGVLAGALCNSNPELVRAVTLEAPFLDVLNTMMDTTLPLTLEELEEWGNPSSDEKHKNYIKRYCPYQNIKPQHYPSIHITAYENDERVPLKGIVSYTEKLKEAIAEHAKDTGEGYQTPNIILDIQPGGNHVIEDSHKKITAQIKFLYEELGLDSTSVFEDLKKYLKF
# CSC inhib: cancer stem cell inhibition | cancer stem cell-like cells viability, luminescence | inhibition, % at 7.5 µM | 300,000 compounds, 1.1% hits; in the data active = inhibition above about 75%; tested in HMLE shEcad cells
# NR3A LBD binder: modulators (binders) of human NR3A ligand-binding domain; NR3A LBD differential scanning fluorimetry, Tm shift; 0% = protein alone, 100% = glycine-bound protein; Tm shift relative to glycine control, % at 25 µM; 340,000 compounds, 2.5% hits; AID 1259313;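 active = melting temperature shift of at least 10% of the positive control shift, at one fixed dose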
# Beta apoptosis: beta cell apoptosis inhibition | INS-1E cytokine-induced death, ATP luminescence, 48 h; percent of positive-control rescue, neutral wells zero | protection from apoptosis, % (no concentration beside the values) | 300,000 compounds, 0.8% hits | AID 435005;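 active = Every replicate reaches about 75%, or at least half do and their mean reaches it too, limit read from the data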;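 note: 0% = cytokine-treated negative control wells and 100% = positive control rescue; higher means more ATP so stronger rescue from cytokine killing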
# Numbers without * were called inactive; / = no result given.
SMILES,CHOP inhibitor,T cruzi inh,PREPL inhibitor,CSC inhib,NR3A LBD binder,Beta apoptosis
Cn1c(SCC(=O)N2CCN(c3cccc(Cl)c3)CC2)nnc1-c1ccncc1,-20,-10,26,-7,-2,-4
Cc1cc(C)c(S(=O)(=O)/N=C2/C=C(Sc3ncn[nH]3)C(=O)c3ccccc32)cc1C,109*,/,15,103*,-28,129*
O=[N+]([O-])c1ccc(/C=N/Nc2nc(N3CCCCCC3)nc(N3CCCCCC3)n2)o1,19,76*,4,35,-7,4
COc1ccc(C2CC(c3ccccc3C(F)(F)F)=NN2c2ccc(S(N)(=O)=O)cc2)cc1 (centres undefined),/,/,/,/,18*,/
CCOC(=O)c1ccc(S(=O)(=O)N2CCN(C3CC(=O)N(c4ccccc4C(F)(F)F)C3=O)CC2)cc1 (centres undefined),/,/,/,/,0,/
CCOc1ccc(NS(=O)(=O)c2cccc(C(=O)N3CCN(C/C=C/c4ccccc4)CC3)c2)cc1,/,/,/,/,-8,/
COc1cc(OC)cc(C(=O)Nc2ccc(C(=O)Nc3ccccc3OC)cc2)c1,/,/,-5,-11,35*,-3
CC1CN(C(=S)NC(=O)c2ccc(Cl)cc2)CC(C)O1 (centres undefined),/,-8,4,-3,3,-3
O=C(COC(=O)c1ccc([N+](=O)[O-])s1)NCc1ccccc1,1,18,0,-1,-5,-3
C/C(=N\NC(=O)c1c(C)nc2ccccn12)c1ccc(O)cc1O,/,51,13,4,-4,88*
Clc1nccnc1N/N=C/c1ccc(Br)cc1,/,-18,-16,31,3,23
CCN1C(=O)C(CC(=O)Nc2ccc(F)cc2)N(Cc2ccc3c(c2)OCO3)C1=S (centres undefined),19,16,-6,4,28*,1
Cc1nnc(NC(=O)c2oc3ccccc3c2C)s1,/,10,0,-5,-1,1
O=C(Nc1ccccc1C(=O)NCc1ccccc1)c1ccccc1Br,32,11,-21,-9,-7,-3
O=C(CSc1nc(=O)n2ccccc2n1)OCc1ccccc1,/,-1,12,-14,0,-2
C=C1CC(COc2ccc3c(C)c(Cl)c(=O)oc3c2)(c2ccccc2)OC1=O (centres undefined),/,/,/,/,0,/
O=C(N/C(=N\O)c1ccccc1)Nc1ccc(Cl)cc1,-13,/,10,19,23*,-2
CCOC(=O)c1cnc2ccc(OCC)cc2c1N(C)Cc1ccccc1,54,33,8,/,11*,4
Cc1ccc(OCC(=O)c2ccc(Cl)s2)c([N+](=O)[O-])n1,-50,-3,11,-8,-5,1
CCCCOc1ccc(/C=C/C2=CC(C)(C)NC(=S)N2)cc1OCC,-10,70*,1,/,-2,6
CC(Oc1cccc(Cl)c1)C(=O)Nc1ccccc1N1CCCCC1 (centres undefined),/,22,-6,36,4,5
O=[N+]([O-])c1cc(Cl)cc(/C=N/Nc2nc3ccccc3s2)c1O,49,-2,7,47,20*,8
CC(C)C(NC(=O)/C=C/c1cccc([N+](=O)[O-])c1)C(C)C,24,-1,9,-2,3,1
CC(C)(C)c1csc(NC(=O)c2cccs2)n1,71*,8,1,-9,-1,13
Cc1nn(CC(=O)Nc2ccc(S(N)(=O)=O)cc2)c(=O)c2ccccc12,/,5,1,-5,4,-8
SMILES,CHOP inhibitor,T cruzi inh,PREPL inhibitor,CSC inhib,NR3A LBD binder,Beta apoptosis
CC(=O)N(Cc1c(C)nn(-c2ccccc2)c1Cl)c1ccc(Cl)cc1,2,19,8,-12,-1,/
CS(=O)(=O)N(CC(=O)Nc1cccc(F)c1)c1cccc([N+](=O)[O-])c1,22,-16,-11,-11,-7,23
O=C(CSc1nnc2ccccn12)Nc1ccc2c(c1)OCCO2,1,4,15,-4,1,0
CCN(C(=O)CN1CCN(S(=O)(=O)c2ccccc2C(F)(F)F)CC1)c1c(N)n(Cc2ccccc2)c(=O)[nH]c1=O,-8,-10,20,10,-2,6
COc1ccc(-n2c(CNc3ccc(C)cc3)nnc2SCC(=O)Nc2nc(-c3ccccc3)cs2)cc1,-5,8,1,3,-2,86*
c1ccc2c(c1)CCN(c1ncnc3c1[nH]c1ccccc13)C2,71*,17,41,-7,-5,7
CN(C)c1ccc(/C=N/NC(=O)CCc2nc3ccccc3[nH]2)cc1,-1,-8,-9,-4,1,-3
Cc1ccc(C)c(S(=O)(=O)N2CCN(Cc3ccc(O)c4ncccc34)CC2)c1,76*,-5,9,5,-2,87*
CC1C/C(=N/NC(=O)c2ccc(CSc3nc4ccccc4[nH]3)cc2)CC(C)(C)C1 (centres undefined),75*,11,22,16,-7,-3
CCCCn1c(N)c(N(CCC(C)C)C(=O)c2ccc(N3CCCC3=O)cc2)c(=O)[nH]c1=O,/,9,11,-6,0,4
CCOc1ccc(S(=O)(=O)N2CCCCC2)cc1NC(=O)Cc1ccsc1,/,/,8,/,-2,-4
CCc1ccc(C(=O)NNc2cc(Cl)ccc2Cl)cc1,22,/,-2,5,-3,92*
COC(=O)Cc1c[nH]c2cccc(OCC(O)CN(Cc3ccccc3)C(C)C)c12 (centres undefined),7,10,-1,0,1,-1
N#Cc1c(NC(=S)NC(=O)c2ccccc2)sc2c1CCCC2,36,14,7,11,12*,-5
CC(C)CCN=CC1=C(O)CC(c2ccccc2)CC1=O (centres undefined),4,8,1,-14,-2,7
Cn1ncc2c(Nc3cccc(Cl)c3)nc(Nc3cccc(Cl)c3)nc21,-4,47,11,115*,31*,52
COc1ccc(C(=O)NNC(=S)NC(=O)c2cc(-c3ccccc3)nc3ccccc23)cc1,35,-12,10,-6,14*,-1
Clc1ccc(-c2cn3c(n2)-c2ccccc2C3)cc1Cl,56,20,2,-3,30*,9
Cc1c(CCOC(=O)CC23CC4CC(CC(C4)C2)C3)sc[n+]1CC(=O)c1ccccc1,11,35,28,100*,-2,26
O=C(NC(NC(=S)Nc1ccccc1)C(Cl)(Cl)Cl)c1cccc(Cl)c1 (centres undefined),86*,65*,2,89*,24*,95*
NC1CCN(c2nc3c(cc2F)c(=O)c(C(=O)O)cn3-c2ccc(F)cc2F)C1 (centres undefined),/,-16,-4,-9,-1,6
O=C(Nc1ccc(Cl)c(Cl)c1)Nc1nccs1,79*,10,-12,95*,37*,19
COC(=O)C1CCN(C(c2ccc(OC)c(OC)c2)c2sc3nc(C)nn3c2O)CC1 (centres undefined),-15,-2,13,-2,13*,0
Cc1cccc2sc(N(CCCN(C)C)C(=O)c3ccc4ncsc4c3)nc12,/,38,-62,2,2,-7
O=C(O)CCCCCC[C@H]1C(=O)NC(=O)N1CC[C@@H](O)C1CCCCC1,1,/,/,/,/,/
Cc1ccc2nc(-c3ccc4c(c3)OCCO4)cn2c1,94*,-46,-8,62,0,31
